{"source": "ChEMBL document CHEMBL5712912", "about": "“Abnormal overexpression of G9a in melanoma cells promotes cancer progression via upregulation of the Notch1 signaling pathway” (Aging (Albany NY), 2020)", "key": {"A-375 [1]": {"test_system": "A-375", "test": "Cytotoxicity against human A-375 cells assessed as reduction in cell viability by CCK-8 assay", "type": "functional, cell-based", "procedure,_shortened": "(§1)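 CCK8 proliferation assay. M14 or A375 cells, NICD plasmid-transfected where stated, were seeded at about 1000 cells per well, with 0.1% DMSO-treated cells as control. CCK8 reagent was added every 24 h and incubated 90 min at 37 °C, then OD read at 450 nm to build a proliferation curve. IC50 came from a dose-dependent viability series in A375.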"}, "A-375 [2]": {"test_system": "A-375", "test": "Induction of apoptosis in human A-375 cells assessed as early apoptotic cells at 2 uM by Annexin V-FITC/PI staining based flow cytometry (reference value: 0.43%)", "type": "functional"}, "A-375 [3]": {"test_system": "A-375", "test": "Antitumor activity against human A-375 cells xenografted in nude mouse assessed as tumor growth inhibition at 5 mg/kg, ip administered every other day for 10 days measured post-last dose by caliper method", "type": "functional, organism-based", "details": "time 10.0 day", "procedure,_shortened": "(§2)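 Male nude mice, 6 weeks old, were given A375 cells (2X 106) subcutaneously. After one week, animals with palpable xenografts were randomised into two groups: DMSO vehicle, or compound at 5 mg/kg i.p. every other day for 10 days. Tumour volume was measured, and body weight was monitored.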"}, "A-375 [4]": {"test_system": "A-375", "test": "Induction of apoptosis in human A-375 cells overexpressing NICD assessed as increase in cleaved Caspase-3 expression at 2 uM by Western blot analysis", "type": "functional, cell-based"}, "[5]": {"test": "Toxicity in human A-375 cells xenografted nude mouse assessed as change in body weight at 5 mg/kg, ip administered every other day for 10 days and measured during compound dosing", "type": "organism-based", "details": "in vivo, 240 h, time 10 day", "procedure,_shortened": "as §2"}, "M14 [6]": {"test_system": "M14", "test": "Antiinvasive activity against human M14 cells overexpressing NICD at 2 uM by transwell assay", "type": "functional, cell-based", "procedure,_shortened": "(§3)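 Transwell assay in M14 or A375 cells cultured in high-glucose DMEM with 10% FBS and penicillin/streptomycin; NICD overexpression plasmid transfected with Lipofectamine 2000. Invasion inserts coated with Matrigel diluted 1:6 in serum-free 1640 medium and set at 37 °C for 4 h; migration inserts uncoated, 5000 cells seeded. Control cells received DMSO. Migrated or invaded cells counted.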"}, "A-375 [7]": {"test_system": "A-375", "test": "Induction of apoptosis in human A-375 cells overexpressing […] assessed as live cells by Annexin V-FITC/PI staining based flow cytometry (Rvb-95.1%)", "type": "functional", "details": "dose 2 µM"}, "M14 [8]": {"test_system": "M14", "test": "Antiinvasive activity against human M14 cells at 2 uM by transwell assay", "type": "functional, cell-based", "procedure,_shortened": "as §3"}, "A-375 [9]": {"test_system": "A-375", "test": "Antimigratory activity against human A-375 cells at 2 uM by transwell assay", "type": "functional, cell-based", "procedure,_shortened": "as §3"}, "A-375 [10]": {"test_system": "A-375", "test": "Antiproliferative activity against human A-375 cells assessed as reduction in cell proliferation at 2 uM by CCK-8 assay", "type": "functional, cell-based", "procedure,_shortened": "as §1"}, "M14 [11]": {"test_system": "M14", "test": "Induction of apoptosis in human M14 cells assessed as necrotic cells at 2 uM by Annexin V-FITC/PI staining based flow cytometry (reference value: 1.34%)", "type": "functional"}, "M14 [12]": {"test_system": "M14", "test": "Induction of apoptosis in human M14 cells overexpressing NCID assessed as necrotic cells by Annexin V-FITC/PI staining based flow cytometry (Rvb-1.34%)", "type": "functional", "details": "dose 2 µM"}, "M14 [13]": {"test_system": "M14", "test": "Antimigratory activity against human M14 cells at 2 uM by transwell assay", "type": "functional, cell-based", "procedure,_shortened": "as §3"}, "A-375 [14]": {"test_system": "A-375", "test": "Antimigratory activity against human A-375 cells overexpressing NICD at 2 uM by transwell assay", "type": "functional, cell-based", "procedure,_shortened": "as §3"}, "A-375 [15]": {"test_system": "A-375", "test": "Induction of apoptosis in human A-375 cells assessed as live cells at 2 uM by Annexin V-FITC/PI staining based flow cytometry (reference value: 95.1%)", "type": "functional"}, "A-375 [16]": {"test_system": "A-375", "test": "Induction of apoptosis in human A-375 cells assessed as late apoptotic cells at 2 uM by Annexin V-FITC/PI staining based flow cytometry (reference value: 3.10%)", "type": "functional"}, "[17]": {"molecular_target": "T1, Histone-lysine N-methyltransferase EHMT2 (Homo sapiens) (UniProt Q96KQ7)", "T1 sequence (whole entry)": "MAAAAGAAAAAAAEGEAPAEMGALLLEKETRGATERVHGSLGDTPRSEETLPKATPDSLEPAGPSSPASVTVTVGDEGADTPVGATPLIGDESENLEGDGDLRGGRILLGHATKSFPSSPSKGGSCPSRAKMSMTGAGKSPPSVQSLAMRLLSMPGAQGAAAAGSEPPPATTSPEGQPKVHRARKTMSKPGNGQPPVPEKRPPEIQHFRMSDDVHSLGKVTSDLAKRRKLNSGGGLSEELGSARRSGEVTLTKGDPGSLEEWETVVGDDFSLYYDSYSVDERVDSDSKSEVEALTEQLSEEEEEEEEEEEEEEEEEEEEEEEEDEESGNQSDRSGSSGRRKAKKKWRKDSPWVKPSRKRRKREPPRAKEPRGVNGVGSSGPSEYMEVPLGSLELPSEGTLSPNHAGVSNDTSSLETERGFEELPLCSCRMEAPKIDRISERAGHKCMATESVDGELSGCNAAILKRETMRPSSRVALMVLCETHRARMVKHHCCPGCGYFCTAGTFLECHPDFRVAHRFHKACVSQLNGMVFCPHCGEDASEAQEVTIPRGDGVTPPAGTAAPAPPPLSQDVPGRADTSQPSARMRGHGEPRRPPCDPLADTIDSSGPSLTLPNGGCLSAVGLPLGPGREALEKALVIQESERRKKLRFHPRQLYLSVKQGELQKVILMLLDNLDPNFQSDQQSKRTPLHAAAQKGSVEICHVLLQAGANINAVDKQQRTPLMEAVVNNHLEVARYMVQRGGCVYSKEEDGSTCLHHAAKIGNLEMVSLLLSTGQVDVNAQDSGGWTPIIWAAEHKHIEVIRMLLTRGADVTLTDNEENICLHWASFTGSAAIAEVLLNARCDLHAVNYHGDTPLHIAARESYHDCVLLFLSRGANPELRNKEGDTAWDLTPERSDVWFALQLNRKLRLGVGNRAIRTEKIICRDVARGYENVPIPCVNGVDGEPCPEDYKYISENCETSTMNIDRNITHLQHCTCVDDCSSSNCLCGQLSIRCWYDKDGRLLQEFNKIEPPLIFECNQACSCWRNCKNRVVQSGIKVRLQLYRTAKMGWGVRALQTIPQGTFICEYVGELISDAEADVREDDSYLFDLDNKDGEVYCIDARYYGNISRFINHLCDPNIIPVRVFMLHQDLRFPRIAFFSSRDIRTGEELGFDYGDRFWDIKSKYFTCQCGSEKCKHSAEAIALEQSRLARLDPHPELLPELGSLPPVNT", "test": "Inhibition of G9a in human M14 cells assessed as reduction in AKT phosphorylation at 2 uM by Western blot analysis", "type": "cell-based"}, "A-375 [18]": {"test_system": "A-375", "test": "Induction of apoptosis in human A-375 cells assessed as reduction in Bcl-2 expression at 2 uM by Western blot analysis", "type": "functional, cell-based"}, "A-375 [19]": {"test_system": "A-375", "test": "Antiinvasive activity against human A-375 cells at 2 uM by transwell assay", "type": "functional, cell-based", "procedure,_shortened": "as §3"}, "[20]": {"molecular_target": "T1, Histone-lysine N-methyltransferase EHMT2 (Homo sapiens)", "test": "Inhibition of G9a in human M14 cells assessed as decrease in Hes1 expression at 2 uM by Western blot analysis", "type": "cell-based"}, "M14 [21]": {"test_system": "M14", "test": "Induction of apoptosis in human M14 cells assessed as late apoptotic cells at 2 uM by Annexin V-FITC/PI staining based flow cytometry (reference value: 3.10%)", "type": "functional"}, "M14 [22]": {"test_system": "M14", "test": "Induction of apoptosis in human M14 cells overexpressing NCID assessed as live cells by Annexin V-FITC/PI staining based flow cytometry (Rvb-95.1%)", "type": "functional", "details": "dose 2 µM"}, "M14 [23]": {"test_system": "M14", "test": "Induction of apoptosis in human M14 cells overexpressing NICD assessed as increase in cleaved Caspase-3 expression at 2 uM by Western blot analysis", "type": "functional, cell-based"}, "M14 [24]": {"test_system": "M14", "test": "Induction of apoptosis in human M14 cells assessed as live cells at 2 uM by Annexin V-FITC/PI staining based flow cytometry (reference value: 95.1%)", "type": "functional"}}, "note": "Calls of active or inactive are those of the source. No cut-off for these calls is given here."}
{"compound": "COc1cc2c(NC3CCN(C(C)C)CC3)nc(N3CCC(F)(F)CC3)nc2cc1OCCCN1CCCC1", "values": [{"measurement": "Activity", "setting": "A-375 [1]", "value": "Dose-Dependent Effect"}, {"measurement": "IC50", "setting": "A-375 [1]", "value": 3.06, "unit": "µM"}, {"measurement": "Activity", "setting": "A-375 [2]", "value": 4.8, "unit": "%"}, {"measurement": "TGI", "setting": "A-375 [3]", "value": "Active"}, {"measurement": "Activity", "setting": "A-375 [4]", "value": "inactive"}, {"measurement": "Activity", "setting": "[5]", "value": "Non-Toxic"}, {"measurement": "Activity", "setting": "M14 [6]", "value": "inactive"}, {"measurement": "Activity", "setting": "A-375 [7]", "value": 94.9, "unit": "%"}, {"measurement": "Activity", "setting": "M14 [8]", "value": "Active"}, {"measurement": "Activity", "setting": "A-375 [9]", "value": "Active"}, {"measurement": "Activity", "setting": "A-375 [10]", "value": "Active"}, {"measurement": "Activity", "setting": "M14 [11]", "value": 0.27, "unit": "%"}, {"measurement": "Activity", "setting": "M14 [12]", "value": 0.76, "unit": "%"}, {"measurement": "Activity", "setting": "M14 [13]", "value": "Active"}, {"measurement": "Activity", "setting": "A-375 [14]", "value": "inactive"}, {"measurement": "Activity", "setting": "A-375 [15]", "value": 89.8, "unit": "%"}, {"measurement": "Activity", "setting": "A-375 [16]", "value": 5.17, "unit": "%"}, {"measurement": "inhibition", "setting": "[17]", "value": "Active"}, {"measurement": "Activity", "setting": "A-375 [18]", "value": "Active"}, {"measurement": "Activity", "setting": "A-375 [19]", "value": "Active"}, {"measurement": "inhibition", "setting": "[20]", "value": "Active"}, {"measurement": "Activity", "setting": "M14 [21]", "value": 5.17, "unit": "%"}, {"measurement": "Activity", "setting": "M14 [22]", "value": 94.9, "unit": "%"}, {"measurement": "Activity", "setting": "M14 [23]", "value": "inactive"}, {"measurement": "Activity", "setting": "M14 [24]", "value": 89.8, "unit": "%"}]}
